Experimental findings from ChEMBL document CHEMBL3259819, “Antimicrobial peptides from skin secretions of Hypsiboas pulchellus (Anura: Hylidae)” (J Nat Prod, 2014) are described below.

Data set [1] relates to Staphylococcus aureus. The data set is described as follows: Antimicrobial activity against Staphylococcus aureus ATCC 25929 after 18 to 24 hrs by microtitre dilution method. The format is functional. A digest of the protocol:
(§1)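 Modified microtiter broth dilution (Hancock method for AMPs). Strains were activated 24 h at 37 °C in Mueller-Hinton broth, and the inoculum was set to 5 × 10^7 cfu/mL. Tests ran in diluted MHB for 18 to 24 h at 37 °C. Peptides were solubilised in water with 10% acetic acid; the top assay concentration was 1280 μg/mL. MIC is the lowest concentration inhibiting growth.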

In data set [2] the test system is Escherichia coli. Briefly: Antimicrobial activity against Escherichia coli ATCC 25922 after 18 to 24 hrs by microtitre dilution method. The format is functional. A digest of the protocol:
as §1

Data set [3] in a line: Therapeutic index, ratio of hemolytic activity in human erythrocytes assessed as lowest concentration required for hemolysis to MIC for Staphylococcus aureus. The following applies: read-out: TI. It is filed as cell-based. The essentials: (§2)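 TI is the lowest hemolytic concentration divided by the MIC, calculated per peptide and strain. LHC is the lowest peptide concentration giving 100% hemolysis of human erythrocytes (60 min, 37 °C). Where 100% hemolysis was not reached at 320 μM, 640 μM was used. MICs came from microtiter broth dilution against E. coli ATCC 25922 or S. aureus ATCC 25929.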

Data set [4] is described as follows: Therapeutic index, ratio of hemolytic activity in human erythrocytes assessed as lowest concentration required for hemolysis to MIC for Escherichia coli. The settings on record: read-out: TI. It is filed as cell-based. A digest of the protocol: as §2
A short description of data set [5]: Hemolytic activity in human erythrocytes assessed as lowest concentration required to hemolysis after 60 mins. The following applies: erythrocyte, 1 h. The format is ADME, cell-based. A digest of the protocol: (§3)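 Human erythrocytes came from heparinized blood, were washed three times in saline and pelleted, then suspended at 0.4% (v/v) in isotonic saline. 1 mL cells was mixed with 1 mL peptide dilution and held 60 min at 37 °C. After centrifugation, supernatant absorbance was read at 405 nm, with lysis by 1% Triton X-100 set as 100%.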

Data set [6] is described as follows: Hemolytic activity in human erythrocytes at 20 uM after 60 mins. The format is ADME, cell-based, Erythrocyte. The settings on record: read-out: Activity. The essentials: as §3
Data set [7] can be described thus: Hemolytic activity in human erythrocytes at 320 uM after 60 mins. The format is ADME, cell-based, Erythrocyte. The following applies: read-out: Activity. A digest of the protocol: as §3
For data set [8], the system named is Pseudomonas aeruginosa. Briefly: Antimicrobial activity against Pseudomonas aeruginosa. The format is functional.
The test system of data set [9] is Escherichia coli. The data set is described as follows: Antimicrobial activity against Escherichia coli. The format is functional.
In data set [10] the test system is Staphylococcus aureus. Briefly: Antimicrobial activity against Staphylococcus aureus. The format is functional.
Data set [11] can be described thus: Toxicity in erythrocytes (unknown origin) assessed as hemolytic activity. The format is cell-based, Erythrocyte. The settings on record: read-out: HD50 (the source's name). The essentials:
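Human erythrocytes from heparinised blood, spun 3000 rpm for 10 min after three saline washes, used at 0.4% (v/v) in isotonic saline. Equal volumes incubated with increasing concentrations (0.4 to 4.4 mg/mL for extracts) for 60 min at 37 °C. Cells spun at 3000 rpm for 5 min and supernatant A405 read. Lysis by 1% Triton X-100 served as 100%.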

In data set [12] the test system is Bacillus subtilis. Briefly: Antimicrobial activity against Bacillus subtilis. It is filed as functional.
For data set [13], the system named is Enterococcus faecalis. Briefly: Antimicrobial activity against Enterococcus faecalis. It is filed as functional.

The term MIC denotes the least concentration at which growth counts as inhibited.

Structures are written as SMILES. In brackets after ≈: the same amount, converted by molar mass. Where a SMILES comes first, the peptide text is derived from it.

Take `CC(C)C[C@H](NC(=O)CNC(=O)[C@H](C)NC(=O)[C@H](CC(C)C)NC(=O)[C@H](CC(C)C)NC(=O)[C@@H](NC(=O)[C@H](CCCCN)NC(=O)[C@H](CC(C)C)NC(=O)[C@H](CC(C)C)NC(=O)[C@H](C)NC(=O)[C@@H]1CCCN1C(=O)[C@H](CC(C)C)NC(=O)[C@H](C)NC(=O)[C@@H](NC(=O)CNC(=O)[C@H](CC(C)C)NC(=O)[C@@H](N)CCCNC(=N)N)[C@@H](C)O)[C@@H](C)O)C(=O)N[C@@H](CC(N)=O)C(=O)NCC(N)=O` (H-RLGTALPALLKTLLAGLNG-NH2): the MIC in data set [1] and in data set [2] was 17 µM (≈ 32.2 µg/mL) in each case. Further, the selectivity ratio in data set [3] and in data set [4] was 1.5 throughout. The MHC in data set [5] stood at 25 µM. Further, the hemolysis at 1 h, 20 µM in data set [6] is above 90%.

`CC(C)C[C@H](NC(=O)[C@H](CO)NC(=O)[C@@H]1CCCN1C(=O)[C@H](CO)NC(=O)[C@H](CC(C)C)NC(=O)[C@@H](N)CCCCN)C(=O)NCC(=O)N1CCC[C@H]1C(=O)N[C@H](C(=O)N[C@@H](CO)C(=O)N[C@@H](CCCCN)C(=O)NCC(=O)N[C@@H](CCCCN)C(=O)N[C@@H](CC(C)C)C(=O)N[C@@H](CC(C)C)C(=O)N[C@@H](C)C(=O)NCC(=O)N[C@@H](CCC(N)=O)C(=O)N[C@@H](CCCNC(=N)N)C(N)=O)C(C)C` (H-KLSPSLGPVSKGKLLAGQR-NH2): in data set [7], the hemolysis at 1 h, 320 µM was found to be 100%. The minimal inhibitory concentration (MIC) in data set [1] was 66 µM (≈ 128 µg/mL); in data set [2], 33 µM (≈ 63.9 µg/mL). Besides, the selectivity ratio in [3] is 4.9; in [4], 9.7. For the same molecule, the MHC in data set [5] is 320 µM.

Consider `CC(C)C[C@H](NC(=O)[C@H](C)NC(=O)[C@@H](NC(=O)[C@H](CCCCN)NC(=O)CNC(=O)[C@@H](NC(=O)[C@@H](NC(=O)[C@H](CCCCN)NC(=O)CNC(=O)[C@H](CC(C)C)NC(=O)[C@H](CO)NC(=O)[C@H](CCCCN)NC(=O)[C@H](CC(C)C)NC(=O)[C@H](CCCCN)NC(=O)[C@H](CC(=O)O)NC(=O)[C@H](CC(C)C)NC(=O)[C@H](Cc1c[nH]c2ccccc12)NC(=O)[C@H](C)N)C(C)C)C(C)C)C(C)C)C(=O)NCC(=O)N[C@H](C(=O)N[C@@H](C)C(=O)N[C@@H](CCC(N)=O)C(=O)N[C@@H](CC(N)=O)C(=O)N[C@@H](Cc1ccc(O)cc1)C(=O)N[C@@H](CC(C)C)C(=O)N[C@@H](CC(N)=O)C(=O)N1CCC[C@H]1C(=O)N[C@@H](CCC(N)=O)C(=O)N[C@@H](CCC(N)=O)C(=O)O)C(C)C` (H-AWLDKLKSLGKVVGKVALGVAQNYLNPQQ-OH), for which the MIC was found to be 10 µM (≈ 31.4 µg/mL) in [8], 5 µM (≈ 15.7 µg/mL) in [9] and 20 µM (≈ 62.8 µg/mL) in data set [10].

Consider `CC[C@H](C)[C@H](NC(=O)CN)C(=O)N[C@@H](CC(C)C)C(=O)N[C@@H](CC(=O)O)C(=O)N[C@@H](C)C(=O)N[C@H](C(=O)N[C@@H](CCCCN)C(=O)N[C@@H](C)C(=O)N[C@H](C(=O)N[C@@H](C)C(=O)N[C@@H](CCCCN)C(=O)N[C@@H](C)C(=O)N[C@@H](C)C(=O)NCC(=O)O)[C@@H](C)CC)[C@@H](C)CC` (H-GILDAIKAIAKAAG-OH), for which the MIC amounted to 64 µM (≈ 83.9 µg/mL) in data set [8], 32 µM (≈ 42 µg/mL) in [9] and 8 µM (≈ 10.5 µg/mL) in data set [10].

Take `CC[C@H](C)[C@H](N)C(=O)N[C@@H](Cc1ccccc1)C(=O)NCC(=O)N[C@@H](C)C(=O)N[C@H](C(=O)N[C@@H](CC(C)C)C(=O)N1CCC[C@H]1C(=O)N[C@@H](CC(C)C)C(=O)N[C@@H](C)C(=O)N[C@@H](CC(C)C)C(=O)NCC(=O)N[C@@H](C)C(=O)N[C@@H](CC(C)C)C(=O)N[C@@H](CCCCN)C(=O)N[C@@H](CC(N)=O)C(=O)N[C@@H](CC(C)C)C(=O)N[C@H](C(=O)N[C@@H](CCCCN)C(=O)O)[C@@H](C)CC)[C@@H](C)CC` (H-IFGAILPLALGALKNLIK-OH): the HC50 in [11] is 18 µM. Besides, the minimal inhibitory concentration (MIC) in data set [8] came to 64 µM (≈ 119 µg/mL); in data set [9] it was 32 µM (≈ 59.7 µg/mL); in data set [12] it was 8 µM (≈ 14.9 µg/mL); in data set [13], 16 µM (≈ 29.8 µg/mL); in data set [10] it was 8 µM (≈ 14.9 µg/mL).

`CC(C)C[C@H](NC(=O)[C@H](CC(C)C)NC(=O)[C@@H](NC(=O)[C@@H]1CCCN1C(=O)[C@H](CCCCN)NC(=O)[C@@H](N)[C@@H](C)O)[C@@H](C)O)C(=O)NCC(=O)N[C@@H](CC(C)C)C(=O)N1CCC[C@H]1C(=O)N[C@@H](CC(C)C)C(=O)NCC(=O)N[C@@H](C)C(=O)NCC(=O)N1CCC[C@H]1C(=O)N[C@@H](C)C(=O)N[C@@H](C)C(=O)NCC(=O)N1CCC[C@H]1C(=O)NCC(=O)N[C@@H](CCCCN)C(=O)N[C@@H](CCCNC(=N)N)C(N)=O` (H-TKPTLLGLPLGAGPAAGPGKR-NH2): the hemolysis at 1 h, 320 µM in data set [7] is at most 12%. Besides, the MIC came out at 8 µM (≈ 15.8 µg/mL) in data set [1] and 16 µM (≈ 31.5 µg/mL) in data set [2]. For the same molecule, the selectivity ratio was 80 in data set [3] and 40 in data set [4]. The MHC in [5] was 640 µM.
